Data published in ChEMBL document CHEMBL4190248, “Synthesis and evaluation of N-heteroaromatic ring-based analogs of piperlongumine as potent anticancer agents” (Eur J Med Chem, 2017).
In brackets after ≈: the same amount, converted by molar mass. Activity calls are given as the source filed them. No cut-off for these calls is given here.

Legend:
[1] = Aqueous solubility of the compound in pure water by HPLC analysis; assay type: physicochemical
In short: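 Solubility was measured in pure water by HPLC on a C18 column using acetonitrile–water 60/40 (v/v) at 1.0 mL/min, with detection at 254 nm, in triplicate.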

HCT-116 [2] = experiment: Antiproliferative activity against human HCT116 cells after 72 hrs by MTT assay; assay type: functional, cell-based; details: HCT-116, 72 h
HCT-116 [3] = experiment: Antiproliferative activity against human HCT116 cells at 10 uM after 72 hrs by MTT assay; assay type: functional, cell-based
A549 = experiment: Antiproliferative activity against human A549 cells at 10 uM after 72 hrs by MTT assay; assay type: functional, cell-based
K562 = experiment: Antiproliferative activity against human K562 cells at 10 uM after 72 hrs by MTT assay; assay type: functional, cell-based
HCT-116 [4] = experiment: Antitumor activity against human HCT116 cells xenografted in BALB/c nude mouse assessed as reduction in tumor weight at 5 mg/kg, ip administered daily for 21 days; assay type: functional; parameters: scale not given: the % may be the effect or the level left
In short: (§1)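 Male BALB/c nude mice, 3–5 weeks old, received 1×10^7 HCT-116 cells subcutaneously. Once tumors reached about 75 mm³, mice were randomized to groups of 8 and given 5 mg/kg intraperitoneally once daily for 21 days. Body weight was followed over time. At sacrifice, tumors were weighed, and inhibition (%) = (Wcontrol − Wtreated)/Wcontrol × 100. Data are mean ± SD.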

HCT-8 = experiment: Antiproliferative activity against human HCT8 cells after 72 hrs by MTT assay; assay type: functional, cell-based; details: HCT-8, 72 h
In short: (§2)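 Cells were cultured overnight in RPMI 1640 + 10% FBS, then treated in triplicate with vehicle or compound across the indicated concentrations for 72 h. MTT was added for the final 4 h, formazan was dissolved in DMSO, and absorbance was read at 570 nm. Inhibition rate = (1 − OD treated/OD control) × 100%, and the IC50 was derived from it.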

[5] = Aqueous solubility of the compound in PBS buffer at pH 5 by HPLC analysis; assay type: physicochemical
HT-29 = experiment: Antiproliferative activity against human HT-29 cells after 72 hrs by MTT assay; assay type: functional, cell-based; details: HT-29, 72 h; in short: as §2
[6] = Cytotoxicity against human CCD-841 cells assessed as reduction in cell viability after 72 hrs by MTT assay; assay type: cell-based; details: CCD-841, 72 h; in short: as §2
HCT-116 [7] = experiment: Induction of intracellular ROS generation in human HCT116 cells at 10 uM after 3 hrs by DCFH-DA-dye based fluorescence microscopy; assay type: functional, cell-based
In short: (§3)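 Cells were treated in triplicate with 10 µM compound or with vehicle DMSO (0.1%, v/v) for 3 h. Intracellular ROS was detected with a fluorescent probe, the legend citing DCFH-DA and the methods citing dihydroethidium (300/610 nm). Signals were read on a fluorescence microplate reader and imaged by fluorescence microscopy.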

[8] = Induction of intracellular ROS generation in human CCD-841 cells at 10 uM after 3 hrs by DCFH-DA-dye based fluorescence microscopy; assay type: cell-based; in short: as §3
Mus musculus [9] = experiment: Toxicity in nude BALB/c mouse xenografted with human HCT116 cells assessed as effect on liver size at 5 mg/kg, ip administered daily for 21 days; assay type: organism-based; details: in vivo, 504 h
In short: (§4)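 HCT-116 xenografts (1×10^7 cells s.c.) were grown in male BALB/c nude mice, 3–5 weeks old, to about 75 mm³. Mice (n = 8 per group) then received 5 mg/kg i.p. daily for 21 days. Liver, kidney, lung and heart were examined for size and morphology against vehicle-treated controls.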

Mus musculus [10] = experiment: Toxicity in nude BALB/c mouse xenografted with human HCT116 cells assessed as effect on liver morphology at 5 mg/kg, ip administered daily for 21 days; assay type: organism-based; details: in vivo, 504 h; in short: as §4
Mus musculus [11] = experiment: Toxicity in nude BALB/c mouse xenografted with human HCT116 cells assessed as effect on kidney size at 5 mg/kg, ip administered daily for 21 days; assay type: organism-based; details: in vivo, 504 h; in short: as §4
Mus musculus [12] = experiment: Toxicity in nude BALB/c mouse xenografted with human HCT116 cells assessed as effect on kidney morphology at 5 mg/kg, ip administered daily for 21 days; assay type: organism-based; details: in vivo, 504 h; in short: as §4
Mus musculus [13] = experiment: Toxicity in nude BALB/c mouse xenografted with human HCT116 cells assessed as effect on lung size at 5 mg/kg, ip administered daily for 21 days; assay type: organism-based; details: in vivo, 504 h; in short: as §4
Mus musculus [14] = experiment: Toxicity in nude BALB/c mouse xenografted with human HCT116 cells assessed as effect on lung morphology at 5 mg/kg, ip administered daily for 21 days; assay type: organism-based; details: in vivo, 504 h; in short: as §4
Mus musculus [15] = experiment: Toxicity in nude BALB/c mouse xenografted with human HCT116 cells assessed as effect on heart size at 5 mg/kg, ip administered daily for 21 days; assay type: organism-based; details: in vivo, 504 h; in short: as §4
Mus musculus [16] = experiment: Toxicity in nude BALB/c mouse xenografted with human HCT116 cells assessed as effect on heart morphology at 5 mg/kg, ip administered daily for 21 days; assay type: organism-based; details: in vivo, 504 h; in short: as §4
Mus musculus [17] = experiment: Toxicity in nude BALB/c mouse xenografted with human HCT116 cells assessed as reduction in body weight at 5 mg/kg, ip administered daily for 21 days; assay type: organism-based; details: in vivo, 504 h; in short: as §1

Compound | solubility [1] [µg/mL] | IC50 (HCT-116 [2]) [µM] | Activity (HCT-116 [3]) | Activity (A549) | Activity (K562) | also measured
O=C1C=CCCN1C(=O)/C=C/c1cccnc1 | 45.3 (≈ 198 µM) | – | – | – | – | –
O=C1C=CCCN1C(=O)/C=C/c1cnc2ccccc2c1 | 1.95 (≈ 7.01 µM) | 8.17 | Active | Active | Active | –
COc1cc(/C=C/C(=O)N2CCC=CC2=O)cc(OC)c1OC [PIPLARTINE] | 1.63 (≈ 5.14 µM) | – | Active | Active | Active | Activity (HCT-116 [4]): 53%
O=C1C=CCCN1C(=O)/C=C/c1ccc2ccccc2n1 | 2.41 (≈ 8.66 µM) | 0.93 | Active | Active | Active | –
O=C(/C=C/c1ccc2ccccc2n1)N1CCC=C(Cl)C1=O | – | 0.47 | Active | – | – | IC50 (HCT-8): 1790 nM; solubility [5]: 1990 µg/mL (≈ 6370 µM); IC50 (HT-29): 920 nM; IC50 [6]: 50.8 µM; Activity (HCT-116 [7]): Active; Activity [8]: Non-Toxic; Activity (HCT-116 [4]): 52%; Activity (Mus musculus [9]): Non-Toxic; Activity (Mus musculus [10]): Non-Toxic; Activity (Mus musculus [11]): Non-Toxic; Activity (Mus musculus [12]): Non-Toxic; Activity (Mus musculus [13]): Non-Toxic; Activity (Mus musculus [14]): Non-Toxic; Activity (Mus musculus [15]): Non-Toxic; Activity (Mus musculus [16]): Non-Toxic; Activity (Mus musculus [17]): Non-Toxic
O=C1C=CCCN1C(=O)/C=C/c1ccncc1 | 46.2 (≈ 202 µM) | 7.05 | Active | Active | Active | –

Continued, in another order:

solubility [1] [µg/mL] | IC50 (HCT-116 [2]) [µM] | Compound | Activity (HCT-116 [3]) | Activity (A549) | Activity (K562) | also measured
40.4 (≈ 177 µM) | – | O=C1C=CCCN1C(=O)/C=C/c1ccccn1 | – | – | – | –
48.2 (≈ 198 µM) | 8.9 | Cc1nccnc1/C=C/C(=O)N1CCC=CC1=O | Active | Active | Active | –
59.8 (≈ 261 µM) | 3.19 | O=C1C=CCCN1C(=O)/C=C/c1cnccn1 | Active | Active | Active | –
47.9 (≈ 197 µM) | 7.95 | Cc1cnc(/C=C/C(=O)N2CCC=CC2=O)cn1 | Active | Active | Active | –
